Test results taken from ChEMBL document CHEMBL1143310, “Design, synthesis, and biological evaluation of fluorinated analogues of salicylihalamide” (J Med Chem, 2009).
pIC50: −log10 of the molar value. Calls of active or inactive are those of the source. No cut-off for these calls is given here.

Tests used:
[1] = Cytotoxicity against human NCI60 cells; type: functional
[2] = Cytotoxicity against human melanoma cells; type: functional; conditions: Melanoma cell
[3] = Inhibition of V-ATPase activity in bovine […] chromaffin granule membrane; design: species or system Bos taurus
[4] = Inhibition of proton transport activity of V-ATPase in pig adrenal chromaffin granule membrane by fluorescent quenching measurement; design: species or system Sus scrofa
In short: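 Porcine adrenal chromaffin granule membranes (50 µg protein) in 0.3 M sucrose, 40 mM KCl, 5 mM tricine, pH 8.0, with ACMA and valinomycin, preincubated 10 min at 37 °C. Compound added in DMSO (0.1% final), 3 min at 37 °C. MgATP added for 2 min, then FCCP. ACMA fluorescence quenching read. Activity taken as % of DMSO control, in triplicate with SD. IC50 derived graphically from log-concentration plots.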

[5] = Cytotoxicity against african green monkey COS7 cells at 1 uM after 5 hrs by trypan blue exclusion test; type: cell-based; conditions: chlorocebus aethiops, cos-7, 5 h
In short: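 COS-7 cells were cultured on poly-L-lysine coverslips and exposed to compound at 1 µM final for 5 h at 37 °C. Intact or treated cells were soaked in PBS with 0.3% trypan blue. Viability was judged by dye exclusion under bright-field and phase-contrast microscopy.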

COS-7 = assay: Inhibition of V-ATPase activity in african green monkey COS7 cells assessed as increase in luminal pH of lysosomes at 1 uM after 5 hrs by fluorescent microscopy; type: cell-based; conditions: Chlorocebus aethiops
In short: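 COS-7 cells grown in DMEM with 10% FCS at 37 °C in 5% CO2 on poly-L-lysine coverslips overnight. Compound added at 1 µM final for 5 h at 37 °C. Cells then loaded 1 min with LysoSensor Green DND-189 (1 µM final) and washed with HBSS. Lysosomal fluorescence imaged by microscopy with a cooled CCD camera. Duplicate experiments.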

| SMILES | GI50 [1] [nM] | GI50 [2] [nM] | pIC50 [3] | pIC50 [4] | Activity [5] | Activity (COS-7) |
| --- | --- | --- | --- | --- | --- | --- |
| CC/C=C\C=C/C(=O)N/C=C/C[C@H]1C[C@@H](O)[C@@H](C)C/C=C/Cc2cccc(O)c2C(=O)O1 [SALICYLIHALAMIDE A] | 15 | 7 | 9.00 | > 9.00 | Non-toxic | Active |
| CC/C=C\C=C/C(=O)N/C=C\C[C@H]1C[C@@H](O)[C@@H](C)C/C=C/Cc2ccc(F)c(O)c2C(=O)O1 [4-19F-SALICYLIHALAMIDE B] |  |  |  | 8.00 |  | Active |
| CC/C=C\C=C/C(=O)N/C=C\C[C@H]1C[C@@H](O)[C@@H](C)C/C=C/Cc2cccc(O)c2C(=O)O1 [SALICYLIHALAMIDE B] |  |  |  | 7.52 | Non-toxic | Active |
| CC/C=C\C=C/C(=O)N/C=C/C[C@H]1C[C@@H](O)[C@@H](C)C/C=C/Cc2ccc(F)c(O)c2C(=O)O1 [4-19F-SALICYLIHALAMIDE A] |  |  |  | 8.70 |  | Active |
